Assay results: ChEMBL document CHEMBL4038317, “Discovery of a Benzamide Derivative That Protects Pancreatic β-Cells against Endoplasmic Reticulum Stress” (J Med Chem, 2017)
Calls of active or inactive are those of the source. The calls are words filed in the database; no cut-off is given here.

How the values were obtained:
Mus musculus [1] = assay: Antidiabetic activity in STZ-induced diabetic C57BL/6 mouse model assessed as decrease in blood glucose level at 5 mg/kg, ip administrated qd with streptozotocin for 5 days followed by compound administration alone for 2 more weeks; format: functional, organism-based; details: TDE = time-dependent effect
Mus musculus [2] = assay: Toxicity in STZ-induced diabetic C57BL/6 mouse model assessed as effect on alpha-cells at 5 mg/kg, ip administrated qd with streptozotocin for 5 days followed by compound administration alone for 2 more weeks by DAPI-staining based confocal microscopic analysis; format: organism-based; details: in vivo, 120 h
How it was run: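 At the end of treatment in the STZ mouse model, pancreases were formalin-fixed, paraffin-embedded and serially sectioned at 100 μm intervals. Six sections were stained for insulin and glucagon with DAPI counterstain and imaged by confocal microscopy. Insulin-positive cells demarcated islets; total islet area per section and cells per islet were quantified.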

INS1 [3] = assay: Protection against tunicamycin ER stress-induced suppression of INS2 mRNA expression in rat INS-1 cells up to 1 uM after 24 hrs by qRT-PCR analysis; format: functional, cell-based
How it was run: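 INS-1 cells were exposed to tunicamycin 0.1 μg/mL with compound or DMSO for 24 h. INS1, INS2, PDX1 and MafA mRNA were measured by qRT-PCR and normalized to cyclophilin A by the comparative Ct method. Triplicate wells, 3 independent experiments.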

INS1 [4] = assay: Effect on CHOP mRNA level in rat INS-1 cells up to 10 uM after 8 hrs by qRT-PCR analysis; format: ADME, cell-based; details: ins1, 8 h
How it was run: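 INS-1 cells, 4×10^5 per well, were exposed to tunicamycin 0.1 μg/mL with compound or DMSO for 8 h. qRT-PCR for ATF4, CHOP, Bip, GRP94, or spliced XBP1 using splicing-specific primers. Values were normalized to cyclophilin A by ΔΔCt and given as fold over untreated control. Triplicate wells, 3 independent experiments.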

Rattus norvegicus = species: Rattus norvegicus; assay: Inhibition of IRE1alpha activation in rat INS-1 cells assessed as suppression of tunicamycin-induced increase in XBP1 mRNA levels up to 10 uM after 8 hrs by agarose gel electrophoresis method; format: cell-based
How it was run: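 INS-1 cells were exposed to tunicamycin 0.1 μg/mL with compound or DMSO for 8 h. Total XBP1 mRNA was amplified by RT-PCR, and the spliced and unspliced forms were separated electrophoretically.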

INS1 [5] = assay: Cytoprotective activity in rat INS-1 cells assessed as protection against tunicamycin-induced ER stress-mediated reduction reduction in cell viability up to 10 uM after 3 days by MTT assay; format: functional, cell-based
How it was run: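 INS-1 cells, 3×10^3 per well, were exposed to tunicamycin 0.1 μg/mL with compound for 72 h. MTT was added for 3 h at 37 °C, then crystal-dissolving solution for 4 h, and absorbance read at 570 nm. Triplicate wells, three independent experiments.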

Mus musculus [6] = assay: Antidiabetic activity in STZ-induced diabetic overnight fasted C57BL/6 mouse model assessed as blood glucose level at 5 mg/kg, ip administrated qd with streptozotocin for 5 days followed by compound administration alone for 2 more weeks measured at 30 mins post last dose relative to control; format: functional, organism-based
How it was run: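 Same STZ/compound i.p. regimen in male C57BL/6 mice, vehicle group as control. Intraperitoneal glucose tolerance test in overnight-fasted mice: glucose 2 g/kg i.p., blood glucose read at set times after the glucose load.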

[7] = biological target: T1, Eukaryotic translation initiation factor 2-alpha kinase 3 (Rattus norvegicus) (UniProt Q9Z1Z1); assay: Inhibition of tunicamycin ER stress-induced PERK activation in rat INS-1 cells assessed as suppression of tunicamycin-induced increase in ATF4 protein levels up to 10 uM after 8 hrs by Western blot analysis; format: cell-based
T1 sequence (whole entry): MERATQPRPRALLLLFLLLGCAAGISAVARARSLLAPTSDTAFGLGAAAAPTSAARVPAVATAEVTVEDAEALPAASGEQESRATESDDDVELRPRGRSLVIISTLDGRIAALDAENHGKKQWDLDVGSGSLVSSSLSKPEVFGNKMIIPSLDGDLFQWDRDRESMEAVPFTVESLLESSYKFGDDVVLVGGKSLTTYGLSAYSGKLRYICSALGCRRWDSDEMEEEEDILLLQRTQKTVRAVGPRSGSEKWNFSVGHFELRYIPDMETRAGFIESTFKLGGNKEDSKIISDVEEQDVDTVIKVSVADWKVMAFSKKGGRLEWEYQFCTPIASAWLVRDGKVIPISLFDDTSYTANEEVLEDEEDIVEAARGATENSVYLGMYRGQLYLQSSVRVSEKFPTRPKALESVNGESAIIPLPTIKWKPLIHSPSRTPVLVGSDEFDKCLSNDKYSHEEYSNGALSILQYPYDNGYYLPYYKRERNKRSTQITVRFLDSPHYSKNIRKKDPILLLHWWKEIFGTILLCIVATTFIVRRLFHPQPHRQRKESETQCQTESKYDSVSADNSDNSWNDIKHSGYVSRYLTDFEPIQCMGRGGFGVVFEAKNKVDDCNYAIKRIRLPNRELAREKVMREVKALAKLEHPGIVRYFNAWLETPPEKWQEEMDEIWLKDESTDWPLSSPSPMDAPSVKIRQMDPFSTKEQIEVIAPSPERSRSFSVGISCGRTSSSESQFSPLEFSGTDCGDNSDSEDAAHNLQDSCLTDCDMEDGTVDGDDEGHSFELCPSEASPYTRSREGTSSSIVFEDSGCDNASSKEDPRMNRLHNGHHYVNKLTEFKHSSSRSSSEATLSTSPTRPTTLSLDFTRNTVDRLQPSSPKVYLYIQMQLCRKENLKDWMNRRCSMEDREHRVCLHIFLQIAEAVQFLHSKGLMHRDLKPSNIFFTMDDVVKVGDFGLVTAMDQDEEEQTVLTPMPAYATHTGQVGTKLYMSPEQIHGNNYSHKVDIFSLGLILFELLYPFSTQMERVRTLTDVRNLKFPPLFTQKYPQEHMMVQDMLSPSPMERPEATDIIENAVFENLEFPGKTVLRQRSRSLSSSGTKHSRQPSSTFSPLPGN
How it was run: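 INS-1 cells were exposed to tunicamycin 0.1 μg/mL with compound or DMSO for 8 h. Lysates were immunoblotted for ATF4 and CHOP (1:1000). Bands were quantified by densitometry and normalized to α-tubulin; 3 independent experiments.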

For O=C(NCc1ccc(C(F)(F)F)cc1)c1cccc(CN2CCCCC2)c1, the Activity (Mus musculus [1]) was “Tde”, the Activity (Mus musculus [2]) was “Non-Toxic” and the Activity (INS1 [3]) was “Active”. The Activity (INS1 [4]) was “Non-Toxic”, the inhibition (Rattus norvegicus) was “Active” and the Activity (INS1 [5]) was “Active”. For the same compound, the Activity (Mus musculus [6]) was “Active” and the inhibition [7] was “Active”.
